For 27 compounds, IC50 results are on record in BindingDB's records for doi:10.1016/j.bmcl.2018.12.060 (Yanbian University College of Pharmacy, 2019).

For this assay, the target named is Hypoxia-inducible factor 1-alpha (Homo sapiens, UniProt Q16665). Description: Inhibition of HIF1alpha transcriptional activity in human Hep3B cells after 24 hrs in hypoxic condition by HRE-dual luciferase reporter gene assay. Summed up:
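Hep3B cells transiently co-transfected with pGL3-HRE-luciferase and pRL-CMV, after 24 h incubated under hypoxia with or without compound; luciferase activity measured after 24 h, ursolic acid as positive control; mean ± SD of three independent experiments.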

Chain of Hypoxia-inducible factor 1-alpha (Q16665 whole entry): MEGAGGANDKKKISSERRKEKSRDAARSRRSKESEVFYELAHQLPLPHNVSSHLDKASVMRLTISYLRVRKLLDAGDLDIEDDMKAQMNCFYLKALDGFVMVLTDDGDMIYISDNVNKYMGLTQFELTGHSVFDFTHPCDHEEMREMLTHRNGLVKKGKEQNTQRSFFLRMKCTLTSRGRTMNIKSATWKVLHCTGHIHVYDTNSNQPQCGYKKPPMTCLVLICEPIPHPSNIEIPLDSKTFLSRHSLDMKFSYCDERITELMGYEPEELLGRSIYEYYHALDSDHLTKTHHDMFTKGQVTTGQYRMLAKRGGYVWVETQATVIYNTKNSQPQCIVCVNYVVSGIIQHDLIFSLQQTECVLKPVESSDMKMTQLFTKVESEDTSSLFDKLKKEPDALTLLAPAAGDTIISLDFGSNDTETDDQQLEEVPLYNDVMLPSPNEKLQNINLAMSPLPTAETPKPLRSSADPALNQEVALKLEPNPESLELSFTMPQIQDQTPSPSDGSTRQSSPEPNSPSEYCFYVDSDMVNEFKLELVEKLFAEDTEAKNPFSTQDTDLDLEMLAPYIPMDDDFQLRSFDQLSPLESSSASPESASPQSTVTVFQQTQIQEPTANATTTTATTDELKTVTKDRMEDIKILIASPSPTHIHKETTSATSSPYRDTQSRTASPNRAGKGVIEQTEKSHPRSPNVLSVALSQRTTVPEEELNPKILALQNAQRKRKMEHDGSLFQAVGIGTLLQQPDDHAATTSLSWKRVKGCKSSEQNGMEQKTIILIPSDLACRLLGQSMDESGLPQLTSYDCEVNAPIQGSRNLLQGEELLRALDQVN

In general, IC50 refers to the concentration at which inhibition is half-maximal. As for `C[C@H]1[C@H](C)CC[C@]2(C(=O)OCc3c(Cl)cccc3Cl)CC[C@]3(C)C(=CC[C@@H]4[C@@]5(C)CC/C(=N\NC(=N)N)C(C)(C)[C@@H]5CC[C@]43C)[C@H]12`, the IC50 came to 13.3 µM.
The same measure for `C[C@H]1[C@H](C)CC[C@]2(C(=O)O)CC[C@]3(C)C(=CC[C@@H]4[C@@]5(C)CC(=C\c6ccccc6Br)/C(=N\NC(=N)N)C(C)(C)[C@@H]5CC[C@]43C)[C@H]12`: above 100 µM.
`C[C@H]1[C@H](C)CC[C@]2(C(=O)O)CC[C@]3(C)C(=CC[C@@H]4[C@@]5(C)CC/C(=N\NC(=N)N)C(C)(C)[C@@H]5CC[C@]43C)[C@H]12` had an IC50 above 100 µM.
For the compound `C[C@H]1[C@H](C)CC[C@]2(C(=O)O)CC[C@]3(C)C(=CC[C@@H]4[C@@]5(C)CC/C(=N\NC(N)=S)C(C)(C)[C@@H]5CC[C@]43C)[C@H]12`, the IC50 came out at 88.8 µM.
As to `COC(=O)[C@]12CC[C@@H](C)[C@H](C)[C@H]1C1=CC[C@@H]3[C@@]4(C)CC/C(=N\NC(=N)N)C(C)(C)[C@@H]4CC[C@@]3(C)[C@]1(C)CC2`, the IC50 came out at 6.7 µM.
The compound `CCOC(=O)[C@]12CC[C@@H](C)[C@H](C)[C@H]1C1=CC[C@@H]3[C@@]4(C)CC/C(=N\NC(=N)N)C(C)(C)[C@@H]4CC[C@@]3(C)[C@]1(C)CC2` registered an IC50 above 100 µM.
With `C[C@H]1[C@H](C)CC[C@]2(C(=O)OCc3cccc(Cl)c3)CC[C@]3(C)C(=CC[C@@H]4[C@@]5(C)CC/C(=N\NC(=N)N)C(C)(C)[C@@H]5CC[C@]43C)[C@H]12` the figure was 30.3 µM; with `Cc1ccc(COC(=O)[C@]23CC[C@@H](C)[C@H](C)[C@H]2C2=CC[C@@H]4[C@@]5(C)CC/C(=N\NC(=N)N)C(C)(C)[C@@H]5CC[C@@]4(C)[C@]2(C)CC3)cc1`, 10.3 µM; with `C[C@H]1[C@H](C)CC[C@]2(C(=O)O)CC[C@]3(C)C(=CC[C@@H]4[C@@]5(C)CC(=C\c6ccccc6Cl)/C(=N\NC(=N)N)C(C)(C)[C@@H]5CC[C@]43C)[C@H]12`, above 100 µM.
Compound `C[C@H]1[C@H](C)CC[C@]2(C(=O)O)CC[C@]3(C)C(=CC[C@@H]4[C@@]5(C)CC(=C\c6cccc(Cl)c6)/C(=N\NC(=N)N)C(C)(C)[C@@H]5CC[C@]43C)[C@H]12` returned an IC50 above 100 µM.
The same measure for `C[C@H]1[C@H](C)CC[C@]2(C(=O)O)CC[C@]3(C)C(=CC[C@@H]4[C@@]5(C)CC(=C\c6ccc(F)cc6)/C(=N\NC(=N)N)C(C)(C)[C@@H]5CC[C@]43C)[C@H]12`: above 100 µM; for `C[C@H]1[C@H](C)CC[C@]2(C(=O)O)CC[C@]3(C)C(=CC[C@@H]4[C@@]5(C)CC(=C\c6cccc(Br)c6)/C(=N\NC(=N)N)C(C)(C)[C@@H]5CC[C@]43C)[C@H]12`: 75.4 µM; for `C[C@H]1[C@H](C)CC[C@]2(C(=O)O)CC[C@]3(C)C(=CC[C@@H]4[C@@]5(C)CC(=C\c6c(Cl)cccc6Cl)/C(=N\NC(=N)N)C(C)(C)[C@@H]5CC[C@]43C)[C@H]12`: above 100 µM.
The same measure for `Cc1ccc(/C=C2\C[C@]3(C)[C@H]4CC=C5[C@@H]6[C@@H](C)[C@H](C)CC[C@]6(C(=O)O)CC[C@@]5(C)[C@]4(C)CC[C@H]3C(C)(C)\C2=N\NC(=N)N)cc1`: above 100 µM; for `C[C@H]1[C@H](C)CC[C@]2(C(=O)O)CC[C@]3(C)C(=CC[C@@H]4[C@@]5(C)CC(=C\c6ccco6)/C(=N\NC(=N)N)C(C)(C)[C@@H]5CC[C@]43C)[C@H]12`: above 100 µM.
With `C[C@H]1[C@H](C)CC[C@]2(C(=O)O)CC[C@]3(C)C(=CC[C@@H]4[C@@]5(C)CC(=C\c6cccs6)/C(=N\NC(=N)N)C(C)(C)[C@@H]5CC[C@]43C)[C@H]12` the figure was 22.8 µM; with `CCCCCOC(=O)[C@]12CC[C@@H](C)[C@H](C)[C@H]1C1=CC[C@@H]3[C@@]4(C)CC/C(=N\NC(=N)N)C(C)(C)[C@@H]4CC[C@@]3(C)[C@]1(C)CC2`, above 100 µM.
Consider `C[C@H]1[C@H](C)CC[C@]2(C(=O)O)CC[C@]3(C)C(=CC[C@@H]4[C@@]5(C)CC(=C\c6ccccc6)/C(=N\NC(=N)N)C(C)(C)[C@@H]5CC[C@]43C)[C@H]12`, for which it took 37.8 µM to reach half-maximal inhibition (IC50). This counts as double-digit micromolar.
The compound `C[C@H]1[C@H](C)CC[C@]2(C(=O)O)CC[C@]3(C)C(=CC[C@@H]4[C@@]5(C)CC(=C\c6cccc7ccccc67)/C(=N\NC(=N)N)C(C)(C)[C@@H]5CC[C@]43C)[C@H]12` came in with an IC50 above 100 µM.
In turn, `C[C@H]1[C@H](C)CC[C@]2(C(=O)OCc3ccc(Cl)cc3)CC[C@]3(C)C(=CC[C@@H]4[C@@]5(C)CC/C(=N\NC(=N)N)C(C)(C)[C@@H]5CC[C@]43C)[C@H]12` came in with an IC50 of 21.1 µM.
As to `C[C@H]1[C@H](C)CC[C@]2(C(=O)O)CC[C@]3(C)C(=CC[C@@H]4[C@@]5(C)CC(=C\c6ccc(Cl)cc6Cl)/C(=N\NC(=N)N)C(C)(C)[C@@H]5CC[C@]43C)[C@H]12`, the IC50 came out at 90.4 µM. Against the preceding compound, the IC50 is about 4.3-fold higher.
The same measure for `C[C@H]1[C@H](C)CC[C@]2(C(=O)O)CC[C@]3(C)C(=CC[C@@H]4[C@@]5(C)CC/C(=N\NC(N)=O)C(C)(C)[C@@H]5CC[C@]43C)[C@H]12`: 13.3 µM.
On to `C[C@H]1[C@H](C)CC[C@]2(C(=O)OCc3ccc(Cl)cc3Cl)CC[C@]3(C)C(=CC[C@@H]4[C@@]5(C)CC/C(=N\NC(=N)N)C(C)(C)[C@@H]5CC[C@]43C)[C@H]12`, for which 40.5 µM corresponded to half-maximal inhibition (IC50).
In the case of `C[C@H]1[C@H](C)CC[C@]2(C(=O)O)CC[C@]3(C)C(=CC[C@@H]4[C@@]5(C)CC(=C\c6cccc(F)c6)/C(=N\NC(=N)N)C(C)(C)[C@@H]5CC[C@]43C)[C@H]12`, the IC50 was above 100 µM.
With `C[C@H]1[C@H](C)CC[C@]2(C(=O)O)CC[C@]3(C)C(=CC[C@@H]4[C@@]5(C)CC(=C\c6ccc([N+](=O)[O-])cc6)/C(=N\NC(=N)N)C(C)(C)[C@@H]5CC[C@]43C)[C@H]12` the figure was above 100 µM.
`C[C@H]1[C@H](C)CC[C@]2(C(=O)O)CC[C@]3(C)C(=CC[C@@H]4[C@@]5(C)CC(=C\c6ccccc6F)/C(=N\NC(=N)N)C(C)(C)[C@@H]5CC[C@]43C)[C@H]12`: the IC50 was above 100 µM.
With `C[C@H]1[C@H](C)CC[C@]2(C(=O)O)CC[C@]3(C)C(=CC[C@@H]4[C@@]5(C)CC[C@H](O)C(C)(C)[C@@H]5CC[C@]43C)[C@H]12` [3beta-hydroxyurs-12-en-28-oic acid] the figure was above 100 µM.
